Experimental data from ChEMBL document CHEMBL4184168, “Anticancer activities of emetine prodrugs that are proteolytically activated by the prostate specific antigen (PSA) and evaluation of in vivo toxicity of emetine derivatives” (Bioorg Med Chem, 2017).
The source made the active and inactive calls. No cut-off for these calls is given here. *1 amine or outer side, *2 acyl side, *3 side chain or, on linkers, in order; H or OH if unused. Where a SMILES comes first, the peptide text is derived from it. [ ]: non-standard residue; d: D form. The star is where a group is joined. Emetine(N2') = CC[C@H]1CN2CCc3cc(OC)c(OC)cc3[C@@H]2C[C@@H]1C[C@@H]1c2cc(OC)c(OC)cc2CCN1*; PABC = O=C(OCc1ccc(N[*:1])cc1)[*:2]

Tests used:
[1] = Toxicity in iv dosed Balb/C mouse; assay type: organism-based; conditions: in vivo
Method in brief: (§1)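 Male Balb/c mice, eight weeks old, about 25 g. Single IV bolus of 200 μL, doses ranging from 8 to 100 mg/kg, in 1% DMSO/saline or 10% cremophor/saline; vehicle-only controls. Each dose tested in triplicate. Mice watched for convulsions, death and behaviour after injection to set the maximum tolerated dose.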

Mus musculus [2] = experiment: Toxicity in Balb/C mouse assessed as mortality at >100 mg/kg, iv; assay type: organism-based; conditions: in vivo; method in brief: as §1
Mus musculus [3] = experiment: Toxicity in Balb/C mouse assessed as change in behavior at >100 mg/kg, iv; assay type: organism-based; conditions: in vivo; method in brief: as §1
LNCaP [4] = experiment: Antiproliferative activity against human LNCAP cells expressing PSA after 3 days by MTT assay; assay type: functional, cell-based; conditions: 72 h
Method in brief: (§2)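 LNCaP seeded at 5 × 10^3 cells/well; PC3, CWR22Rv1 and MDA-MB-231 at 2.5 × 10^3. The first three were grown in RPMI and MDA-MB-231 in DMEM, each with 10% FBS. After 24 h attachment, cells got final 10, 50, 100, 1000 or 10,000 nM (0.1% DMSO) in eight replicates. Viable cells by MTT on day 0, 3 and 5, A570 corrected at 650 nm. Experiments run at least twice.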

PC-3 [5] = experiment: Antiproliferative activity against human PC3 cells after 3 days by MTT assay; assay type: functional, cell-based; conditions: PC-3, 72 h; method in brief: as §2
[6] = Stability in PBS buffer assessed as parent compound remaining at […] after 72 hrs by HPLC-MS analysis; assay type: physicochemical; conditions: read-out: Stability
[7] = Stability in conditioned media assessed as parent compound remaining at […] after 72 hrs by HPLC-MS analysis; assay type: physicochemical; conditions: read-out: Stability
[8] = Stability assessed as parent compound remaining at […] in presence of 10% FBS after 72 hrs by HPLC-MS analysis; assay type: physicochemical; conditions: cattle, read-out: Stability
Mus musculus [9] = experiment: Toxicity in Balb/C mouse at >50 mg/kg, iv; assay type: organism-based; conditions: in vivo; method in brief: as §1
[10] = target: T1, Prostate-specific antigen (PSA) (Homo sapiens, UniProt P07288); experiment: Stability in PBS buffer assessed as human PSA mediated compound metabolism by measuring parent compound remaining at […] after 72 hrs by HPLC-MS analysis; assay type: ADME; conditions: read-out: Stability
T1 sequence (P07288 whole entry): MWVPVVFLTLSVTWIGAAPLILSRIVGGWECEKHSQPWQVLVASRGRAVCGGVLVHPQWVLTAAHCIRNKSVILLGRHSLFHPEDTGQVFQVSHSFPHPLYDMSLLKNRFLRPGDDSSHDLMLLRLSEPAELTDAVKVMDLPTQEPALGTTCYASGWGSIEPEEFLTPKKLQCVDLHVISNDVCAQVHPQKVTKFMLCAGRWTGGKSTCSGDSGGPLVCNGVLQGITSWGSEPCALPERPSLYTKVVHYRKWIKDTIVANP

Mus musculus [11] = experiment: Toxicity in Balb/C mouse at >100 mg/kg, iv; assay type: organism-based; conditions: in vivo; method in brief: as §1
Mus musculus [12] = experiment: Toxicity in Balb/C mouse assessed as convulsion at >25 mg/kg, iv up to 1 min; assay type: organism-based; conditions: in vivo; method in brief: as §1
Mus musculus [13] = experiment: Toxicity in Balb/C mouse assessed as death at >25 mg/kg, iv up to 1 min; assay type: organism-based; conditions: in vivo; method in brief: as §1
LNCaP [14] = experiment: Antiproliferative activity against human LNCAP cells expressing PSA at 10000 nM after 3 days by MTT assay; assay type: functional, cell-based; method in brief: as §2
PC-3 [15] = experiment: Antiproliferative activity against human PC3 cells at 10000 nM after 3 days by MTT assay; assay type: functional, cell-based; method in brief: as §2
Mus musculus [16] = experiment: Toxicity in Balb/C mouse assessed death at >32 mg/kg, iv; assay type: organism-based; conditions: in vivo
Mus musculus [17] = experiment: Toxicity in Balb/C mouse assessed as death at 33 mg/kg, iv measured at 1 min post dose; assay type: organism-based; conditions: in vivo; method in brief: as §1
Mus musculus [18] = experiment: Toxicity in Balb/C mouse assessed as convulsion at 33 mg/kg, iv measured at 1 min post dose; assay type: organism-based; conditions: in vivo; method in brief: as §1
Mus musculus [19] = experiment: Toxicity in Balb/C mouse assessed as convulsion at 16 mg/kg, iv up to 1 min; assay type: organism-based; conditions: in vivo; method in brief: as §1
Mus musculus [20] = experiment: Toxicity in Balb/C mouse assessed as death at 16 mg/kg, iv up to 1 min; assay type: organism-based; conditions: in vivo; method in brief: as §1
Mus musculus [21] = experiment: Toxicity in Balb/C mouse assessed as convulsions at >25 mg/kg, iv; assay type: organism-based; conditions: in vivo; method in brief: as §1
LNCaP [22] = experiment: Potency index, ratio of emetine IC50 to compound IC50 for human LNCAP cells expressing PSA; assay type: functional
[23] = target: T2, Prostate-specific antigen (Homo sapiens, UniProt P07288); experiment: Prodrug activation assessed as human PSA-mediated 4-((S)-1-(L-Alanyl)pyrrolidine-2-carboxamido)benzyl (R)-1-(((2R,3R,11bS)-3-ethyl-9,10-dimethoxy-1,3,4,6,7,11b-hexahydro-2Hpyrido[2,1-a]isoquinolin-2-yl)methyl)-6,7-dimethoxy-3,4-dihydroisoquinoline-2(1H)-carboxylate formation measured over 24 hrs by LC-MS analysis
T2 sequence (P07288 whole entry): T1 sequence (P07288 whole entry)
Method in brief: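 10 mM DMSO stock diluted to 200 μM final in PSA buffer (50 mM Tris·HCl, 100 mM NaCl, pH 7.4) with purified PSA at 20 μg/mL final and 2% DMSO. Shaken at 37 °C. Aliquots taken at time points, quenched with cold acetonitrile, held on ice, centrifuged, then analysed by reversed-phase C18 HPLC (215/285 nm) and mass spectrometry.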

MDA-MB-231 = experiment: Antiproliferative activity against human MDA-MB-231 cells at 50 to 10000 nM after 3 days by MTT assay; assay type: functional, cell-based; method in brief: as §2
PC-3 [24] = experiment: Antiproliferative activity against human PC3 cells at 50 to 10000 nM after 3 days by MTT assay; assay type: functional, cell-based; method in brief: as §2
Mus musculus [25] = experiment: Toxicity in Balb/C mouse at 32 mg/kg, iv; assay type: organism-based; conditions: in vivo
CWR22R = experiment: Antiproliferative activity against human CWR22Rv1 cells expressing PSA after 3 days by MTT assay; assay type: functional, cell-based; conditions: 22Rv1, 72 h; method in brief: as §2

Structure (SMILES): CC[C@H]1CN2CCc3cc(OC)c(OC)cc3[C@@H]2C[C@@H]1C[C@@H]1c2cc(OC)c(OC)cc2CCN1C(=S)[S-].[Na+]
- MTD [1]: > 100 mg/kg
- Activity (Mus musculus [2]): Non-Toxic
- Activity (Mus musculus [3]): Non-Toxic

Structure (SMILES): CC[C@H]1CN2CCc3cc(OC)c(OC)cc3[C@@H]2C[C@@H]1C[C@@H]1c2cc(OC)c(OC)cc2CCN1C(=O)OCc1ccc(NC(=O)[C@H](CC(C)C)NC(=O)[C@@H](N)CO)cc1
- MTD [1]: 50 mg/kg
- IC50 (LNCaP [4]): 100 nM
- IC50 (PC-3 [5]): 100 nM
- remaining at 72 h [6]: 100%
- remaining at 72 h [7]: 100%
- remaining at 72 h [8]: 100%
- Activity (Mus musculus [9]): Toxic
- remaining at 72 h [10]: 100%

Structure (SMILES): CC[C@H]1CN2CCc3cc(OC)c(OC)cc3[C@@H]2C[C@@H]1C[C@@H]1c2cc(OC)c(OC)cc2CCN1C(=O)OCc1ccc([N+](=O)[O-])cc1
- MTD [1]: > 64 mg/kg
- Activity (Mus musculus [2]): Non-Toxic
- Activity (Mus musculus [11]): Non-Toxic
- Activity (Mus musculus [3]): Non-Toxic

Structure (SMILES): CC[C@H]1CN2CCc3cc(OC)c(OC)cc3[C@@H]2C[C@@H]1C[C@@H]1c2cc(OC)c(OC)cc2CCN1C(=O)/C=C(/CC(=O)O)C(=O)O
- MTD [1]: > 100 mg/kg
- Activity (Mus musculus [2]): Non-Toxic
- Activity (Mus musculus [3]): Non-Toxic

Structure (SMILES): CC[C@H]1CN2CCc3cc(OC)c(OC)cc3[C@@H]2C[C@@H]1C[C@@H]1c2cc(OC)c(OC)cc2CCN1C(=O)OCc1ccc(NC(=O)[C@@H]2CCCN2C(=O)[C@H](C)NC(=O)[C@@H]2CCCN2C(=O)CNC(=O)[C@H](C)NC(=O)[C@@H]2CCCN2C(=O)CNC(=O)[C@H](CO)NC(=O)[C@H](C)NC(C)=O)cc1 (Ac-ASGPAGPAP[PABC]-{Emetine(N2')})
- Activity (Mus musculus [12]): Toxic
- MTD [1]: 25 mg/kg
- Activity (Mus musculus [13]): Toxic

Structure (SMILES): CC[C@@H]1C[C@@H](C[C@@H]2c3cc(OC)c(OC)cc3CCN2C(=O)OCc2ccc(NC(=O)[C@H](CC(C)C)NC(=O)[C@H](CO)NC(C)=O)cc2)[C@H]2c3cc(OC)c(OC)cc3CCN2C1
- Activity (LNCaP [14]): Active
- Activity (PC-3 [15]): Active

Structure (SMILES): CC[C@H]1CN2CCc3cc(OC)c(OC)cc3[C@@H]2C[C@@H]1C[C@@H]1c2cc(OC)c(OC)cc2CCN1C(=O)CCC(=O)O
- MTD [1]: > 100 mg/kg
- Activity (Mus musculus [2]): Non-Toxic
- Activity (Mus musculus [3]): Non-Toxic

Structure (SMILES): CC[C@H]1CN2CCc3cc(OC)c(OC)cc3[C@@H]2C[C@@H]1C[C@@H]1c2cc(OC)c(OC)cc2CCN1C(=O)OCc1ccc(NC(=O)[C@@H]2CCCN2C(=O)[C@H](C)N)cc1
- MTD [1]: 32 mg/kg
- Activity (Mus musculus [16]): Toxic

Structure (SMILES): CC[C@H]1CN2CCc3cc(OC)c(OC)cc3[C@@H]2C[C@@H]1C[C@@H]1c2cc(OC)c(OC)cc2CCN1C(=O)/C=C(/C)C(=O)O
- MTD [1]: > 100 mg/kg
- Activity (Mus musculus [2]): Non-Toxic
- Activity (Mus musculus [3]): Non-Toxic

Structure (SMILES): CC[C@H]1CN2CCc3cc(OC)c(OC)cc3[C@@H]2C[C@@H]1C[C@@H]1c2cc(OC)c(OC)cc2CCN1C(=O)OCc1ccc(NC(=O)[C@@H]2CCCN2C(=O)[C@H](C)NC(=O)[C@@H]2CCCN2C(=O)[C@H](C)NC(C)=O)cc1 (Ac-APAP[PABC]-{Emetine(N2')})
- Activity (Mus musculus [17]): Toxic
- Activity (Mus musculus [18]): Toxic

Structure (SMILES): CC[C@H]1CN2CCc3cc(OC)c(OC)cc3[C@@H]2C[C@@H]1C[C@@H]1c2cc(OC)c(OC)cc2CCN1C(=O)[C@@H]1CCCN1C(=O)[C@H](C)N
- Activity (Mus musculus [19]): Toxic
- Activity (Mus musculus [20]): Toxic

Structure (SMILES): CC[C@H]1CN2CCc3cc(OC)c(OC)cc3[C@@H]2C[C@@H]1C[C@@H]1c2cc(OC)c(OC)cc2CCN1C(=O)OCc1ccc(NC(=O)[C@@H]2CCCN2C(=O)[C@H](C)NC(=O)[C@H](CCC(N)=O)NC(=O)[C@H](CC(C)C)NC(=O)[C@H](CCCCN)NC(=O)[C@H](CO)NC(=O)[C@H](CO)NC(=O)[C@H](Cc2cnc[nH]2)NC(C)=O)cc1 (Ac-HSSKLQAP[PABC]-{Emetine(N2')})
- Activity (Mus musculus [21]): Toxic
- Ratio IC50 (LNCaP [22]): 24
- Drug metabolism [23]: Metabolite_Notdetected
- Activity (MDA-MB-231): Active
- Activity (PC-3 [24]): Active

Structure (SMILES): CC[C@H]1CN2CCc3cc(OC)c(OC)cc3[C@@H]2C[C@@H]1C[C@@H]1c2cc(OC)c(OC)cc2CCN1C(=S)Nc1ccccc1
- MTD [1]: > 100 mg/kg
- Activity (Mus musculus [2]): Non-Toxic
- Activity (Mus musculus [11]): Non-Toxic
- Activity (Mus musculus [3]): Non-Toxic

Structure (SMILES): CC[C@H]1CN2CCc3cc(OC)c(OC)cc3[C@@H]2C[C@@H]1C[C@@H]1c2cc(OC)c(OC)cc2CCN1C(=O)/C(C)=C(/C)C(=O)O
- Activity (Mus musculus [25]): Toxic

Structure (SMILES): CC[C@H]1CN2CCc3cc(OC)c(OC)cc3[C@@H]2C[C@@H]1C[C@H]1NCCc2cc(OC)c(OC)cc21 [EMETINE]
- MTD [1]: 8 mg/kg
- Activity (Mus musculus [19]): Toxic
- Activity (MDA-MB-231): Active
- IC50 (CWR22R): 30.8 nM
- Activity (PC-3 [24]): Active
- Activity (Mus musculus [20]): Toxic
